Assay results reported in ChEMBL document CHEMBL1146298, “Identification of the benzodiazepines as a new class of antileishmanial agent” (Bioorg Med Chem Lett, 2007).
The source made the active and inactive calls. The rule behind the calls is not given here.

Key:
[1] = test system: Leishmania donovani; test: Antileishmanial activity against antimony-sensitive Leishmania donovani 200016 promastigotes in bone marrow-derived macrophages assessed as parasite suppression at 100 ug/ml; type: functional
Summary of the method: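 Fixed 72 h post-treatment and Giemsa-stained (10% v/v). Percent of 200 random cells infected was scored, and mean % suppression ± SE was taken against the control mean. Mann–Whitney U test vs control, p < 0.05 significant.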

[2] = Toxicity against bone marrow-derived macrophages; type: cell-based; settings: human, macrophage
[3] = test system: Macrophage; test: Decrease in cellular glutathione levels in macrophages; type: functional, cell-based; settings: Homo sapiens
[4] = test system: Leishmania donovani; test: Antileishmanial activity against antimony-sensitive Leishmania donovani 200016 promastigotes in bone marrow-derived macrophages at 37 ug/ml; type: functional
[5] = test system: Leishmania donovani; test: Antileishmanial activity against antimony-sensitive Leishmania donovani 200016 promastigotes in bone marrow-derived macrophages; type: functional; settings: read-out: LD50 (the source's name)
Summary of the method: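 After 72 h, cells fixed and stained with 10% v/v aqueous Giemsa; mean percentage of infected cells scored from 200 random cells. Mean percentage suppression ± SE computed against control mean; significance tested by Mann–Whitney U test, p < 0.05.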

Q: Which Activity [1] does the source give for `CN1C(=O)CN(CCc2ccccc2)C(=O)c2ccccc21` here?
A: 19.6%

Q: For `O=C1Nc2ccccc2C(=O)N2CSC[C@@H]12`, which Activity [2] is on record?
A: Toxic

Q: What about the Activity [1] of the same compound?
A: 33%

Q: With `c1ccc2c(c1)CN1CCC[C@@H]1CN2` as the compound, how does the Activity [1] read?
A: 67.8%

Q: Which Activity [1] does the source give for `COc1cccc(CN2CC(=O)N(C)c3ccccc3C2=O)c1` here?
A: 54.6%

Q: With `O=C1N[C@H](Cc2ccccc2)C(=O)Nc2ccccc21` as the compound, how does the Activity [1] read?
A: 23%

Q: With `c1ccc2c(c1)CN1CCC[C@H]1CN2` as the compound, how does the Activity [1] read?
A: 23%

Q: Which Activity [1] does the source give for `O=C1Nc2ccccc2C(=O)N2CCC[C@H]12` here?
A: 85.4%

Q: With `CC(C)C[C@@H]1NC(=O)c2ccccc2NC1=O` as the compound, how does the Activity [1] read?
A: inactive

Q: With `CN1C(=O)CN(CC2CCCCC2)C(=O)c2cc(Cl)ccc21` as the compound, how does the Activity [3] read?
A: Active

Q: What about the Activity [4] of the same compound?
A: 73%

Q: What about the LC50 [5] of the same compound?
A: 115 µM

Q: What about the Activity [1] of the same compound?
A: 85%

Q: Which Activity [1] does the source give for `O=C1CNC(=O)c2ccccc2N1` here?
A: 19%

Q: With `O=C1c2ccccc2NC[C@@H]2CCCN12` as the compound, how does the Activity [1] read?
A: 70.6%

Q: Which Activity [1] does the source give for `CN1C(=O)CN(CC2CC2)C(=O)c2ccccc21` here?
A: inactive

Q: With `O=C1N[C@@H](Cc2ccc(O)cc2)C(=O)Nc2ccccc21` as the compound, how does the Activity [1] read?
A: 64.4%

Q: Which Activity [1] does the source give for `CN1C(=O)CN(C2CCCCC2)C(=O)c2ccccc21` here?
A: 26.4%

Q: With `CN1C(=O)CN(CC2CCCCC2)C(=O)c2ccccc21` as the compound, how does the Activity [3] read?
A: Active

Q: And the Activity [4]?
A: inactive

Q: And the Activity [2]?
A: Toxic

Q: Which Activity [1] does the source give for `CN1CC(=O)N(C)c2ccccc2C1=O` here?
A: inactive

Q: What does the source list for `CCCCCCN1CC(=O)N(C)c2ccccc2C1=O`?
A: Activity [2]: Toxic; Activity [1]: inactive

Q: Which Activity [1] does the source give for `O=C1N[C@@H](Cc2ccccc2)C(=O)Nc2ccccc21` here?
A: 53.5%

Q: Which Activity [1] does the source give for `O=C1Nc2ccccc2C(=O)N2CCC[C@@H]12` here?
A: 70.3%

Q: With `CCCN1CC(=O)N(C)c2ccccc2C1=O` as the compound, how does the Activity [1] read?
A: 72%

Q: Which Activity [1] does the source give for `CN1C(=O)CN(c2ccccc2)C(=O)c2ccccc21` here?
A: inactive

Q: Which Activity [1] does the source give for `C[C@@H]1NC(=O)c2ccccc2NC1=O` here?
A: 28%

Q: With `CN1C(=O)CN(Cc2ccccc2)C(=O)c2ccccc21` as the compound, how does the Activity [1] read?
A: 51%

Q: Which Activity [1] does the source give for `O=C1c2ccccc2NC[C@H]2CCCN12` here?
A: 61.7%

Q: Which Activity [1] does the source give for `O=C1Nc2ccccc2C(=O)N2Cc3ccccc3C[C@@H]12` here?
A: 25%
